This passage reports inhibition, GI50 and Activity results from ChEMBL document CHEMBL4229372, “Synthesis and anti-mitotic activity of 2,4- or 2,6-disubstituted- and 2,4,6-trisubstituted-2H-pyrazolo[4,3-c]pyridines” (2018).

The structures appear in SMILES notation. Active and inactive are the calls of the source. The calls are words filed in the database; no cut-off is given here.

Assay [1] deals with Serine/threonine-protein kinase PLK2 (Homo sapiens) (UniProt Q9NYY3). The experiment in a line: Inhibition of PLK2 (unknown origin).
Chain of Serine/threonine-protein kinase PLK2 (Homo sapiens) (Q9NYY3 whole entry, looked up): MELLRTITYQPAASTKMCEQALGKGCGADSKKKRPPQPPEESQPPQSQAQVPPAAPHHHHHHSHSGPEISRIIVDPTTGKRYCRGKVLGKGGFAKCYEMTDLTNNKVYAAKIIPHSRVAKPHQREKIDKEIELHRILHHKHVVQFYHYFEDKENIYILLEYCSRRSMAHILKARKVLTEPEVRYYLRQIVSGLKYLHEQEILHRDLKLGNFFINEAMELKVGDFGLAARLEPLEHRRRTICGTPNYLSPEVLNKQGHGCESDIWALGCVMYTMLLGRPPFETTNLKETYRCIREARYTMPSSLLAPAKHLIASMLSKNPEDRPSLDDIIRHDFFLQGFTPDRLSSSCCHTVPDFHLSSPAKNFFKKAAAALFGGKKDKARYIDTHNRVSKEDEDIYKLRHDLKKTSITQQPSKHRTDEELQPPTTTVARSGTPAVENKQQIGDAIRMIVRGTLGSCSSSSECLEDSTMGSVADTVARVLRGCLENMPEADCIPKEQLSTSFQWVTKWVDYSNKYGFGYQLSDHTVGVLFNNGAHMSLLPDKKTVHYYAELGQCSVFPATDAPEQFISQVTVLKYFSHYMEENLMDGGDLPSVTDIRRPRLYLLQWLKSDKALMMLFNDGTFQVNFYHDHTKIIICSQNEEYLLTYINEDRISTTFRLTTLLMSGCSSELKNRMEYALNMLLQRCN
The test system of assay [2] is K562. Briefly: Growth inhibition of human K562 cells after 72 hrs by Calcein AM dye based fluorescence assay. It counts as functional. As to conditions: K562, 72 h. In short, it runs like this:
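Cells in DMEM with 10% FBS at 37 °C, 5% CO2, treated in triplicate with six doses for 72 h. Calcein AM was added for 1 h and live-cell fluorescence read at 485/538 nm. GI50 was taken from dose-response curves.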

Assay [3] relates to K562. The experiment in a line: Cell cycle arrest in human K562 cells assessed as accumulation at sub G1 phase at 10 uM after 24 hrs by propidium iodide staining-based flow cytometric analysis (reference value: 15%). It counts as functional.
Assay [4] deals with MCF7. Briefly: Induction of apoptosis in human MCF7 cells assessed as increase in PARP1 cleavage after 24 hrs by Immunoblotting. Format: functional, cell-based. In short, it runs like this: (§1)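 Cells treated 24 h with a range of doses, with 1 μM doxorubicin as control. Cells were harvested into Laemmli buffer, run on SDS-PAGE and blotted to nitrocellulose. Membranes were probed overnight with primary antibodies (PARP, Ser139-phospho-H2AX, Bcl-2, β-actin loading control), then peroxidase secondaries, with ECL detection on a CCD imager.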

Assay [5] deals with K562. Briefly: Induction of apoptosis in human K562 cells assessed as increase in gammaH2AX level at 1.25 to 20 uM after 24 hrs by immunoblotting. Format: functional, cell-based. In short, it runs like this: as §1
Assay [6] addresses Serine/threonine-protein kinase Nek4 (Homo sapiens) (UniProt P51957). Briefly: Inhibition of NEK4 (unknown origin).
Assay [7] relates to MCF7. The experiment in a line: Cell cycle arrest in human MCF7 cells assessed as accumulation at G2/M phase at 10 uM after 24 hrs by propidium iodide staining-based flow cytometric analysis (reference value: 5.3%). It counts as functional. In short, it runs like this: (§2)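 MCF-7 cells in DMEM with 10% FBS and penicillin/streptomycin at 37 °C, 5% CO2. Asynchronous cells were treated 24 h, PBS-washed, trypsinized and quenched with 0.1% trypsin inhibitor. Staining used 5× citrate/IGEPAL/spermine/Tris buffer (pH 7.6) with 50 μg/mL propidium iodide. DNA content was read by 488 nm flow cytometry and cell-cycle phases modelled.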

In assay [8] the test system is MCF7. Briefly: Cell cycle arrest in human MCF7 cells assessed as accumulation at G1 phase at 10 uM after 24 hrs by propidium iodide staining-based flow cytometric analysis (reference value: 60.7%). It counts as functional. In short, it runs like this: as §2
Assay [9] relates to K562. The experiment in a line: Cell cycle arrest in human K562 cells assessed as accumulation at G1 phase at 10 uM after 24 hrs by propidium iodide staining-based flow cytometric analysis (reference value: 34.6%). Format: functional.
In assay [10] the target is T1, Aurora kinase A (Homo sapiens) (UniProt O14965).
T1 sequence (whole entry): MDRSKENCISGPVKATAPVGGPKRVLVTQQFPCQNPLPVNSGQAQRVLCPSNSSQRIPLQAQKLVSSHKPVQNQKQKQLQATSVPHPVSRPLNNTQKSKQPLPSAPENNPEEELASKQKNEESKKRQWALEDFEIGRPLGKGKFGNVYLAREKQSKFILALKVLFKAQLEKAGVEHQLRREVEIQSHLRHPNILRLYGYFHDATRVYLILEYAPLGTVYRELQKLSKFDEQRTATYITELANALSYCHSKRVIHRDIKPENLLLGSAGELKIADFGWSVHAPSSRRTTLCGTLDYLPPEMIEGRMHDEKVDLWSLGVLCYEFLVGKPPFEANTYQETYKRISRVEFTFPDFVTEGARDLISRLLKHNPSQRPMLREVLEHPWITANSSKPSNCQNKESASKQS
Briefly: Inhibition of Aurora A (unknown origin).

Assay [11] has as its system K562. Briefly: Induction of apoptosis in human K562 cells assessed as increase in PARP1 cleavage after 24 hrs by Immunoblotting. It counts as functional, cell-based. In short, it runs like this:
as §1

The subject of assay [12] is K562. The experiment in a line: Cell cycle arrest in human K562 cells assessed as accumulation at G2/M phase after 24 hrs by propidium iodide staining-based flow cytometric analysis. It counts as functional.
Assay [13] concerns the target T2, Serine/threonine-protein kinase Nek2 (Homo sapiens) (UniProt P51955).
T2 sequence (whole entry): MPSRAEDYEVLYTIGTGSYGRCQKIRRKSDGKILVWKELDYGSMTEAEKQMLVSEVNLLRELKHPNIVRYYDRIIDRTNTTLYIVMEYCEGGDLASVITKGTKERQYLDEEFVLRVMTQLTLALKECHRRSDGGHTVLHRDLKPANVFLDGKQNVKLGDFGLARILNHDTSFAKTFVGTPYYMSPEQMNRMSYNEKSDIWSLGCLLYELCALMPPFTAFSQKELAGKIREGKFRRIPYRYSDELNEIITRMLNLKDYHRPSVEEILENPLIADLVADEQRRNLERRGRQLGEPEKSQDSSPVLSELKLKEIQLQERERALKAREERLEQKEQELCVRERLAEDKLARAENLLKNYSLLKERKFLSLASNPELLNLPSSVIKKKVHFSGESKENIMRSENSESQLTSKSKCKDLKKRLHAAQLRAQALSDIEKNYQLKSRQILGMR
The experiment in a line: Inhibition of NEK2 (unknown origin).

In assay [14] the target is Serine/threonine-protein kinase Nek6 (Homo sapiens) (UniProt Q9HC98). The experiment in a line: Inhibition of NEK6 (unknown origin).
Chain of Serine/threonine-protein kinase Nek6 (Homo sapiens) (Q9HC98 whole entry): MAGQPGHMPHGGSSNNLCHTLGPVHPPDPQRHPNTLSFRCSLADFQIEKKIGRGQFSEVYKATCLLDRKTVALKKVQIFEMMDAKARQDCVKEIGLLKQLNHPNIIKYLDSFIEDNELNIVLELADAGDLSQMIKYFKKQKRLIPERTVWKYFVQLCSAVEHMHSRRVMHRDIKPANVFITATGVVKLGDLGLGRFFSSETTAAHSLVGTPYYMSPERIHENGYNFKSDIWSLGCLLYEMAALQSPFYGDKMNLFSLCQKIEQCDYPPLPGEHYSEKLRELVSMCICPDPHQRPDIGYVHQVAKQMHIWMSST
The subject of assay [15] is MCF7. The experiment in a line: Cell cycle arrest in human MCF7 cells assessed as accumulation at S phase at 10 uM after 24 hrs by propidium iodide staining-based flow cytometric analysis (reference value: 34.1%). Format: functional. In short, it runs like this:
as §2

Assay [16] has as its system MCF7. The experiment in a line: Induction of apoptosis in human MCF7 cells assessed as increase in phosphorylated Bcl2 level at 1.25 to 20 uM after 24 hrs by immunoblotting. Format: functional, cell-based. In short, it runs like this: as §1
The subject of assay [17] is MCF7. The experiment in a line: Cell cycle arrest in human MCF7 cells assessed as accumulation at sub G1 phase at 10 uM after 24 hrs by propidium iodide staining-based flow cytometric analysis (reference value: 7.1%). It counts as functional. In short, it runs like this:
as §2

Assay [18] addresses Serine/threonine-protein kinase 38 (Homo sapiens) (UniProt Q15208). Briefly: Inhibition of NDR1 (unknown origin).
The target in assay [19] is T3, Serine/threonine-protein kinase Chk1 (Homo sapiens) (UniProt O14757).
T3 sequence (whole entry): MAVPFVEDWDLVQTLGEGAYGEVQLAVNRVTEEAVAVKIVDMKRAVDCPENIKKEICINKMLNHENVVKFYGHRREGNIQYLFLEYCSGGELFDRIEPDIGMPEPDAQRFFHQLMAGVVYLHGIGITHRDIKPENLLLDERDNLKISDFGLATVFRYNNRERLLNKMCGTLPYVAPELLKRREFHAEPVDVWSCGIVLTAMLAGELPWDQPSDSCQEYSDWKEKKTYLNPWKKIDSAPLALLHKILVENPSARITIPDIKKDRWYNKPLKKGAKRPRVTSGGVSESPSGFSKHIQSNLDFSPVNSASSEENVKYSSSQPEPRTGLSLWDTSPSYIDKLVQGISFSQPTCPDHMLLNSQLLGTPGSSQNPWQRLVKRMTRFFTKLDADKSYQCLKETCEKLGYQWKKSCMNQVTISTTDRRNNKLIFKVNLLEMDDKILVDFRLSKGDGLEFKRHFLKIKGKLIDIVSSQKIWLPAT
The experiment in a line: Inhibition of CHK1 (unknown origin).

Assay [20] addresses Serine/threonine-protein kinase PLK3 (Homo sapiens) (UniProt Q9H4B4). Briefly: Inhibition of PLK3 (unknown origin).

Chain of Serine/threonine-protein kinase PLK3 (Homo sapiens) (Q9H4B4 whole entry, looked up): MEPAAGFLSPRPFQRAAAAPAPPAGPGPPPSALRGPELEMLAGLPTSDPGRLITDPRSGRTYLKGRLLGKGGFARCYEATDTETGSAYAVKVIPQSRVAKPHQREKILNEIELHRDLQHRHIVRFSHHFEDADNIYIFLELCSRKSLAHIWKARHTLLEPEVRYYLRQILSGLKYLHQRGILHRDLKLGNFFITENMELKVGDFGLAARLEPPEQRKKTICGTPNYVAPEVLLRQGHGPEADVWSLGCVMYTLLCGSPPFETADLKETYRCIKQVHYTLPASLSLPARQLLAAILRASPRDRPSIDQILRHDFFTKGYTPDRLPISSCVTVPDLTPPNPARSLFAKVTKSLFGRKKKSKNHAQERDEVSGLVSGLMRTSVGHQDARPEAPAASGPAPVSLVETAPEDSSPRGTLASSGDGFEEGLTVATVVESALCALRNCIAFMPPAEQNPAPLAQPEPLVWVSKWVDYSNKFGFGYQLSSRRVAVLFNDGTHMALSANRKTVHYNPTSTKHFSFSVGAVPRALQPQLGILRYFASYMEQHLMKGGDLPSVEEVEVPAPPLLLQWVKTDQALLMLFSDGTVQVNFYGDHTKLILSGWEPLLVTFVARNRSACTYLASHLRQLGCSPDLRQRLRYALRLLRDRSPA
Chain of Serine/threonine-protein kinase 38 (Homo sapiens) (Q15208 2-465 limits assumed): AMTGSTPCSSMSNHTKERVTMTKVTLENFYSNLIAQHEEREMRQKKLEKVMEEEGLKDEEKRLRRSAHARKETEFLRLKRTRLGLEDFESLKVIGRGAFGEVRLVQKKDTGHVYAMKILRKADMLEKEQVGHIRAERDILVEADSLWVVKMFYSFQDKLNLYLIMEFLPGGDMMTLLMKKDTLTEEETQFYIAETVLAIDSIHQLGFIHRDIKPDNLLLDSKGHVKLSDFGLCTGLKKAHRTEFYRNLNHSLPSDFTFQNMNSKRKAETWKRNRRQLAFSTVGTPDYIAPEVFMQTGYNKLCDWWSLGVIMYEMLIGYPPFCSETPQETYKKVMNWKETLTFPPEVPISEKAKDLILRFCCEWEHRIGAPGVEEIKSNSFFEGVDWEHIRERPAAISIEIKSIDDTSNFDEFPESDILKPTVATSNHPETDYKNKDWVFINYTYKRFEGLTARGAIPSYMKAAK
Chain of Serine/threonine-protein kinase Nek4 (Homo sapiens) (P51957 whole entry, looked up): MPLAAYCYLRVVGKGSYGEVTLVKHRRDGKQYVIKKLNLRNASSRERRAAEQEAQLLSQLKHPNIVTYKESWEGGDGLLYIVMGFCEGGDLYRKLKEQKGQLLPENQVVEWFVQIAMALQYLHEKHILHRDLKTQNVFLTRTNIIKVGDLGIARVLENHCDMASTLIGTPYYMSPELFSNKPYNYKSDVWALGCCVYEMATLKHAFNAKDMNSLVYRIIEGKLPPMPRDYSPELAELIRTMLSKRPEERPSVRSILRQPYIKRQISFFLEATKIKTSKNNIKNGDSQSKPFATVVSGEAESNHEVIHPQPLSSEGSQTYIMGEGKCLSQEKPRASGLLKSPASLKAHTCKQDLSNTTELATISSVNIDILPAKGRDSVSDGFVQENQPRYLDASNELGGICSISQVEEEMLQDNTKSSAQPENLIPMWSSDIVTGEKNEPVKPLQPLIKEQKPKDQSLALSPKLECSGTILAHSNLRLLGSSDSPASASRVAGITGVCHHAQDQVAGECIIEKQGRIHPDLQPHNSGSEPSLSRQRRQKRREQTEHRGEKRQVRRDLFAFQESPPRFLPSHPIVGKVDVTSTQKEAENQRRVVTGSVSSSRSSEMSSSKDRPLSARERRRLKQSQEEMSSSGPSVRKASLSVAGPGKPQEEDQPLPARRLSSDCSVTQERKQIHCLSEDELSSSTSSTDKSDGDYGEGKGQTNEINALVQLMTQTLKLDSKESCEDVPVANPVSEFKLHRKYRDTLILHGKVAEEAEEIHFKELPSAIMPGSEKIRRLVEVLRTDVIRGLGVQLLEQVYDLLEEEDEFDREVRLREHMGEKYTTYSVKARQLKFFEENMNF

In the case of `CCCCCc1cc2nn(-c3ccccc3)cc2cn1`, the inhibition entry in assay [1], in assay [6], in assay [10], in [13], in [14] and in assay [18] was “inactive” in each case. Moreover, the inhibition result in assay [19] and in assay [20] was “inactive” throughout. Also, the GI50 in the assay on K562 [2] is 2.1 µM. Further, the Activity in the assay on K562 [3] is 35.4%; in the assay on MCF7 [4], “Dose-dependent effect”; in the assay with MCF7 [7], 55.6%; with MCF7 [8] it was 18.1%; in the assay on K562 [9], 14.8%; with K562 [11], “Dose-dependent effect”. The Activity result in the assay with K562 [12] is “Dose-dependent effect”; with MCF7 [15], 26.3%; in the assay on MCF7 [17] it was 50.3%. The result with K562 [5] and in the assay on MCF7 [16] was Active.
